Laboratory results from ChEMBL document CHEMBL4513216, “Probing the Open Global Health Chemical Diversity Library for Multistage-Active Starting Points for Next-Generation Antimalarials” (ACS Infect Dis, 2020).

test: Toxicity liver stage against HepG2, at 10uM; type: cell-based; design: test concentration 10 uM, cell line HepG2-A16-CD81EGFP; conditions: human, HepG2-A16-CD81EGFP cells; read-out: INHIBITION
How it was run: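 Uninfected HepG2-A16-CD81EGFP cells, 3 × 10^3 per well, 1536-well, plated on prespotted compound at 10 μM final, parasite-free screening media added to match infected plates; puromycin 10 μM positive, DMSO 0.5% negative; run in parallel with 48 h PbLuc assay at 37 °C, 5% CO2; viability by CellTiter-Glo luminescence, normalized to controls.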

| Structure (SMILES) | cytotoxicity at 10 µM |
| --- | --- |
| O=C(NCc1cccnc1)[C@@H]1CC[C@@H]2[C@@H](CCN2c2ncc(F)cn2)O1 | -44.6% |
| Cc1csc(C(C)(C)NCCOc2ccc(CC#N)cc2)n1 | 1.74% |
| Oc1cc(CN2CCC(O)(Cn3ccnc3)CC2)nc2c(Cl)cccc12 | -60.8% |
| CCc1ccc(CN(CCN(C)C)Cc2ccc(C)s2)nc1 | -43% |
| CN(C)C(=O)CN1CC[C@@H]2O[C@@H](COCc3cccnc3)CC[C@@H]21 | -67.2% |
| CCS(=O)(=O)N1CCCC(c2nccn2Cc2cccnc2)C1 (stereo not given) | -2.78% |
| CC1(C)CN(Cc2cc(C3CCCCC3)no2)CC[C@]1(C)O | -4.59% |
| O=C(CN1CCOC(c2ccccc2C(F)(F)F)C1)NC1CC1 (stereo not given) | 3.02% |
| CN1CCN(C2COC3(CCN(Cc4ccsc4)CC3)C2)CC1 (stereo not given) | -77.1% |
| CN(CC(=O)N(C)C1CCCCC1)Cc1nc2c(cnn2C)c(=O)[nH]1 | 9.12% |
| CN(Cc1nc(COc2ccccc2)no1)CC1Cc2ccccc2O1 (stereo not given) | -4.4% |
| O=C(c1ccco1)N(CC(F)(F)F)C1CCCOC1 (stereo not given) | -19.5% |
| CCn1nc(C)c2nc(C)nc(N(C)Cc3ccco3)c21 | 4.23% |
| CN(C)CCO[C@H]1CN(C(=O)c2ccc(C#N)cc2)[C@@H]2COC[C@H]12 | 0.929% |
| O=C1CCCN1Cc1ncn2c1CN(S(=O)(=O)c1cccs1)CCC2 | 4.76% |
| O=C(CN1CCC(Nc2ncccn2)CC1)Nc1ccccc1 | -17.5% |
| Cc1ccc(N2CCCC(N(C)Cc3nc(C)c(C)o3)C2)nn1 (stereo not given) | 3.15% |
| O=C(C1CCCC1)N1CCCC([C@@H]2C[C@H](C(F)F)n3ncnc3N2)C1 (stereo not given in full) | 4.54% |
| O=C1CCc2cc(-c3csc(CCN4CCOC4=O)n3)c(F)cc2N1 | 35.2% |
| Cc1cccc(S(=O)(=O)NC(=O)CN(C)Cc2ccccc2)c1 | -14.3% |
| O=C(O)c1ccnc2c(Br)cccc12 | 8.02% |
| CCn1ccc(NS(=O)(=O)c2cccc(CSC)c2)n1 | 10.4% |

| Structure (SMILES) | cytotoxicity at 10 µM |
| --- | --- |
| O=C(Cc1c(F)cccc1Cl)N1CCC(Nc2cccnn2)CC1 | -4.92% |
| O=C(CN1CCCCC1)Nc1ncc(Br)cc1Br | -9.58% |
| COc1ccc(NC(=O)CCC2CCCN(S(=O)(=O)C3CC3)C2)c(C)c1 (stereo not given) | -3.41% |
| CCOc1ncccc1CNC(=O)Nc1ccc(N(C)C)nc1 | -11.8% |
| CCOCC(O)CN1CCN(C(=O)Cc2cccc(Cl)c2)CC1 (stereo not given) | -7.69% |
| CC(C)N1CCCC2(CCN(C(=O)CCCn3cncn3)C2)C1=O (stereo not given) | -11.1% |
| COCCNC(=O)Cn1c(-c2cccc(Cl)c2)nc(C)c(CCO)c1=O | -0.86% |
| CSCC[C@@H](CO)Nc1ccc(-c2nc(-c3ccccc3C)no2)cn1 | 3.77% |
| CCn1nnc2c1CCN(C(=O)c1ccc3c(c1)OCO3)C2COC (stereo not given) | 6.43% |
| CCN(CC)C(=O)N1CCN(C(=O)C2CCCc3[nH]ncc32)CC1 (stereo not given) | -2.3% |
| CC(C)n1cnnc1CN(C)C(=O)c1ccccc1N1CCOCC1 | 1.47% |
| COc1cc2cc3c(nc2cc1OC)OCCN(Cc1cccs1)C3 | 11.4% |
| Cc1noc(C(C)N2CCN(Cc3nnc(C4CC4)o3)CC2)n1 (stereo not given) | -11.8% |
| CN1CCN(c2nsc(-c3cccnc3)c2C#N)CC1 | 0.916% |
| CCC(CCN)n1ccc(C(F)(F)F)n1 (stereo not given) | -11.2% |
| COc1ccccc1N1CCN(Cc2nc(C)c(C)o2)CC1 | 13.4% |
| O=C(NCCN1CCCC1)C1(c2ccc(Cl)cc2)CCOCC1 | -2.16% |
| c1ccc(Cn2cccn2)c(CNCC2CNc3ccnn3C2)c1 (stereo not given) | -10.7% |
| Cc1cn[nH]c1C1CCCCN1C(=O)CCc1c(C)n[nH]c1C (stereo not given) | -10.5% |
| O=C(NC1CC1)C1CN(c2nc3ccccc3s2)CCN1 (stereo not given) | -49.4% |
| Cc1nc(C2CCCN(C(=O)c3cc(Cl)c4c(c3)OCO4)C2)no1 (stereo not given) | -2.09% |
| CN1CCN(CCC(F)(F)C(F)F)CC12CCNC(=O)CC2 (stereo not given) | -39.7% |

| Structure (SMILES) | cytotoxicity at 10 µM |
| --- | --- |
| COc1cccc([S+]([O-])CC(=O)NCc2cc(F)cc(F)c2)c1 (stereo not given) | -0.491% |
| c1cnnc(N2CCCC2CNCCc2cccs2)c1 (stereo not given) | -0.555% |
| CCn1cnnc1CNC(=O)N1CCOCC1 | 3.66% |
| Cc1nc(NCc2nnc(C)n2C)c2c(CC(C)C)csc2n1 | 9.56% |
| CN(C)C(=O)CN1CC[C@H]2CN(S(C)(=O)=O)C[C@@H]2C1=O | -13.1% |
| O=C1CC[C@H]2[C@H](CCN2C(=O)c2ccc[nH]2)N1CCN1CCOCC1 | 3.3% |
| Cc1nc(CN2CCCn3nc(CNC(=O)C4CCC4)cc3C2)co1 | 3.26% |
| Cc1cc(C)c(S(N)(=O)=O)cc1C(=O)NCC1Cc2ccccc2O1 (stereo not given) | -4.53% |
| CO[C@H]1CN(Cc2ccc(F)c(F)c2)C[C@@]12CCCO2 | -5.52% |
| c1cncc(CN2CCO[C@H]3[C@H](OCCN4CCCC4)CC[C@@H]32)c1 | 3.36% |
| COCCCN1CCCN(C(C)C(=O)Nc2cccc(I)c2)CC1 (stereo not given) | -8.34% |
| COC[C@H]1CCC[C@]12CN(CCc1ccccc1)CCO2 | 4.34% |
| CN(Cc1cncs1)C1CCN(C(=O)OC(C)(C)C)CC1 | 5.94% |
| O=C(c1ccccn1)N1CCN(C(c2ccccc2)C(F)(F)F)CC1 (stereo not given) | -8.18% |
| COc1ccc2c(c1)NC(=O)C2OC(=O)Cc1ccccc1C (stereo not given) | 45.2% |
| CCc1nc(C)c(C(=O)NCCN2CCC(C)CC2)s1 | -5.6% |
| CS(=O)(=O)CCCNC1(c2cccc(F)c2)CC1 | -3.39% |
| COc1cc(NC(=O)c2ccc(Cl)cc2F)c(C(=O)N(C)C)cc1OC | -18.9% |
| CCOCC(=O)N1CCCn2c(CN3CCCCC3)nnc2C1 | -110% |
| CC(C)CC(=O)N1CC(=O)N(CCc2ccccc2)CC(O)C1 (stereo not given) | -6.4% |
| COc1ccnc(N2C[C@@H](NS(=O)(=O)N(C)C)[C@H](C(C)C)C2)n1 | -144% |
| CC(OCC1CC1)C(=O)NCCC(=O)Nc1ccccn1 (stereo not given) | -5.72% |

| Structure (SMILES) | cytotoxicity at 10 µM |
| --- | --- |
| Cc1ccc(C(=O)NS(=O)(=O)c2ccc3c(c2)OCCCO3)o1 | 2.91% |
| Cc1cccn2c(NC(C)(C)C)c(C3CCN(C(=O)C4CC4)CC3)nc12 | 3.53% |
| NC(=O)COc1ccc(CN2CCNC(C(=O)NC3CC3)C2)cc1Cl (stereo not given) | 0.887% |
| COc1cc(NC(=O)c2cc(C)sc2C)c(C(=O)N(C)C)cc1OC | -10.6% |
| CC(=O)N(Cc1noc(C)n1)C1CCN(CCOc2ccccc2)C1 (stereo not given) | -2.04% |
| Cc1sc2c(C3CCCN(C(C)C)C3)nc(C)n2c1C (stereo not given) | -13.8% |
| COCc1nnc(C(=O)N2CCC(N3CCCCC3)CC2)o1 | 10.2% |
| CCC1=NC(SCC(=O)c2ccccc2)c2cc(CC)sc2N1 (stereo not given) | -12.5% |
| Cc1ccsc1CN(CCN(C)C)C(=O)c1ccc(C#N)nc1 | -120% |
| CN(Cc1nc2ccccc2n1C)CC1CCCN1c1cccnn1 (stereo not given) | -4.41% |
| COc1ccc(NCc2nc(=O)n(CCC(C)C)[nH]2)cc1 | -2.9% |
| Cc1cc(C)nc(Nc2cccc(C3CCCN(C(C)C)C3)n2)n1 (stereo not given) | -19.4% |
| Cc1nc(CN(C)CC2CCCN(CCc3ccc(Cl)cc3)C2)n(C)n1 (stereo not given) | 4.44% |
| Cc1cc(C(=O)NCC(c2ccsc2)N(C)C)no1 (stereo not given) | -18.3% |
| CN(C)C[C@H]1OC[C@@H]2CCN(C(=O)c3ccco3)C[C@@H]21 | 4.84% |
| CN(Cc1ccn[nH]1)Cc1c[nH]nc1-c1ccc(F)cc1 | -6.41% |
| COCCCn1ccc(NCc2cnc(C(C)(C)C)s2)n1 | 5.91% |
| Cc1cc(NC(=O)CN2CCn3c(nnc3C(C)C)C2)n(C)n1 | -5.39% |
| CCN1CCc2c(cccc2NC(=O)CN(C)C2CCSC2)C1 (stereo not given) | -47% |
| C[C@@H]1CN(c2ccc(C#N)cn2)CC[C@@]1(O)C1CCOCC1 | -1.5% |
| CNc1ccc(C2CN(c3cc(C)ncn3)CCO2)nc1 (stereo not given) | 7.14% |
| CC(=O)N1CCC(c2nc(Cc3ccccc3)no2)C1 (stereo not given) | 5.15% |

| Structure (SMILES) | cytotoxicity at 10 µM |
| --- | --- |
| NC(=O)C1CCN(S(=O)(=O)c2cnn(-c3ccccc3)c2)CC1 | 8.51% |
| Cc1cc(N2CCCN3CCC[C@H]3C2)n2nc(C)c(C)c2n1 | 4.37% |
| CCc1ncc(CN2C[C@@H]3CC[C@H]2CN(C(=O)C2CCC2)C3)cn1 | 4.96% |
| CCc1ncnc2c1CCN(c1ncc(F)cn1)CC2 | 7.86% |
| CC(=O)N1CC2(CCCN(Cc3ccc(Cl)cc3)C2)Cc2ccccc21 (stereo not given) | 10.6% |
| O=C(NCc1cc[nH]n1)N1CCN(c2ccccc2Cl)CC1 | -2.82% |
| CCCN1CCCn2nc(CNS(=O)(=O)c3cnn(CC)c3)cc2C1 | -7.23% |
| OC1CN(Cc2ccccc2)CCN(c2ccncc2)C1 (stereo not given) | -4.74% |
| CCC(C)(NCC(=O)N(c1ccccc1)C(C)C)c1nc(C)cs1 (stereo not given) | 10.9% |
| CCCS(=O)(=O)NCC(C)(O)c1ccsc1 (stereo not given) | -1.7% |
| Fc1ccccc1-c1noc2c1CN(CC1CC1)CC2 | -15.4% |
| Cn1cc(CN2CC[C@]3(C[C@H](OCc4ccccn4)CO3)C2)cn1 | -1.08% |
| O=C(c1c(O)cnc2ccccc12)N1CCCSCC1 | -9.7% |
| CCSC(C)c1nc(-c2ccc(C)nn2)no1 (stereo not given) | -6.24% |
| COc1ccc(N2CCN(C(=O)CCn3nccc3C)CC2(C)C)cc1 | 57.1% |
| Cc1nsc(NC2CCOC3(CCCC3)C2)n1 (stereo not given) | 8.85% |
| O=C(CCN1CCOC(Cn2cccn2)C1)NC1CCCCC1 (stereo not given) | -6.28% |
| Cc1ccc(N2CCCc3sc(C(=O)NCC4CCCO4)nc32)nn1 (stereo not given) | -1.19% |
| NC(=O)Cn1cc(NC(=O)NCCN2CCc3ccccc3C2)cn1 | -9.52% |
| CCOC(=O)CNC(=O)NCc1cc(C)n(-c2ccccc2OC)c1C | 13.3% |
| O=C1CO[C@H]2CN(C3CCOCC3)C[C@H]2N1Cc1ccncc1 | 5.89% |
| Fc1ccccc1C1NCCc2cc3c(cc21)OCCO3 (stereo not given) | -10.2% |
